Rce1 inh: inhibitors of yeast Ras-converting enzyme; Q03530; yeast membranes, quenched prenylated peptide cleavage fluorescence; calls only; 290,000 tested, 0.27% active; AID 2563;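 active = fall in fluorescence gain of 50% or more versus controls, with final raw signal at or below 3038400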
Pemphigus Ab inh: human desmoglein-3 autoantibody binding inhibition; DSG3-coupled beads, scFv-anti-DSG3-GFP binding, flow cytometry; stronger effect = lower value; 310,000 tested, 0.48% active; binding (percent of control), % at 10 µM; P32926;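 active = binding more than 3 SD below its plate's average and above zero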;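 also: hits lower antibody fragment binding to DSG3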
Tb MetRS inh: blocks T. brucei methionyl-tRNA synthetase activity. purified T. brucei MetRS, ATP depletion, Kinase-Glo luminescence. inhibition, % at 11.9 µM. 360,000 tested, 0.4% active. AID 624268;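 active = inhibition above a per-plate cutoff of the control wells' mean inhibition plus 3 SD, cut at about 5.5% in these data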
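Dosing: 11.9 µM single point; system: parasite MetRS enzyme; technique: luminescence of leftover ATP; times: 15 min enzyme-compound preincubation, 2 h reaction, 10 min detection, 25 °C; replicates: each compound tested once; read-out basis: percent inhibition relative to median high and low control wells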
core dimer inh: blocks dimerization of HCV core protein | 300,000 tested, 0.33% active | AID 1899 | inhibition, % at 5 µM | TR-FRET GST/Flag-core106 dimerization, 1536-well;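 active = inhibition above the mean of all tested compounds plus 3 SD, set per screening campaign, cut at about 45% in these data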
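Assay system – GST-tagged and Flag-tagged HCV core protein residues 1-106 · Quantity – core106 proteins, GST 13.5 nM and Flag 17 nM · Benchmarks – unlabelled core106 and no-GST-core106 wells · Read-out basis – percent inhibition of core106 dimerization signal · Detection – time-resolved FRET, ex 340 nm, em 617 and 671 nm · Schedule – 4 h at 22.5 °C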
NadD block: blocks S. aureus nicotinate mononucleotide adenylyltransferase | purified NadD enzyme, colorimetric absorbance read-out | inhibition, % at 20 µM | 360,000 tested, 0.78% active; in the data active = inhibition above about 26%
Hits are given with their value; – = inactive; · = no result shown; + = active, no number. Shown are actives, neighbours in structure and some others; about 1.9% of the full set was active somewhere.

SMILES | Rce1 inh | Pemphigus Ab inh | Tb MetRS inh | core dimer inh | NadD block
COc1ccc(CCn2c(C)ccc2C)cc1OC | – | · | · | 47 | ·
N#C/C(=C\c1cccc2ccccc12)c1nn(-c2ccccc2)c(N)c1C#N | – | · | · | – | ·
Cc1ccc(Cn2c(SCC(=O)Nc3cc(C)on3)nc3ccccc3c2=O)cc1 | – | – | – | 62 | –
COC(=O)Nc1nnc(-c2ccncc2)s1 | + | – | – | – | –
CC(=O)c1cccc(NC(=O)C(C)OC(=O)CN2C(=O)NC(C)(C)C2=O)c1 (configuration not stated) | · | – | – | · | –
Cc1cc(N2C(=O)C=CC2=O)c([N+](=O)[O-])cc1C | – | – | – | 48 | –
Cc1ccc(S(=O)(=O)N2C[C@@H]3[C@H]4CC[C@H](C4)[C@@H]3[C@@H](C)[C@@H]2c2ccco2)cc1 | · | – | – | · | –
CC(C)c1ccc(NC(=O)COc2nncc3ccccc23)cc1 | + | – | – | – | –
CCC(=Nc1ccccc1OC)C1=C(O)CC(c2ccccc2)CC1=O (configuration not stated) | – | – | – | – | –
O=c1oc(-c2cccs2)nc2c1cnn2-c1ccccc1 | – | 86 | – | – | –
O=C(Nc1nc(-c2ccco2)c(-c2ccco2)s1)C1CC(=O)N(c2ccc3c(c2)OCCO3)C1 (configuration not stated) | – | – | – | – | 72
O=C1C2CC=C(Cl)CC2C(=O)N1CN(Cc1ccco1)CN1C(=O)C2CC=C(Cl)CC2C1=O (configuration not stated) | – | – | – | 80 | –
COc1ccc(-c2cn3ccccc3n2)cc1[N+](=O)[O-] | + | – | – | – | –
COc1ccc(-n2nc(C(=O)NCC(=O)N3CCC(C)CC3)c3ccccc3c2=O)cc1 | + | – | – | – | –
CS(=O)(=O)c1ccccc1C(=O)NCCC(c1ccccc1)c1ccccc1 | – | 45 | – | – | –
Cc1ccc(-c2nnn(CC(=O)N(c3ccc(F)cc3)C(C(=O)NC3CCCC3)c3ccco3)n2)o1 (configuration not stated) | – | – | – | – | –
CCOC(=O)c1ccc(NC(=O)COc2ccc(-n3cnnn3)cc2)cc1 | – | – | – | 58 | –
COc1ccc(/C=C(\C#N)c2nc3ccccc3[nH]2)cc1O | – | – | – | · | –
CC(=O)C(C)Oc1ccc2c3c(c(=O)oc2c1)CCCCC3 (configuration not stated) | – | – | – | – | –
Cc1ccc(C)c(NC(=O)CSc2ncnc3nc[nH]c23)c1 | – | · | – | – | –
CCCN(CCC)CCNC(=O)c1cc2c(-c3ccc(Cl)cc3)nn(C)c2s1 | + | – | – | – | –
COc1ccc2[nH]c(C(=O)NCCCn3ccnc3)cc2c1 | + | – | – | – | –
CCOC(=O)C1CCCN(C(=S)Nc2ccc(Nc3ccccc3)cc2)C1 (configuration not stated) | – | – | – | – | –
CCC(=O)N(CC)c1nc(-c2ccc(OC)cc2)cs1 | – | 73 | – | – | –
N=c1c(C(=O)NCc2ccco2)cc2c(=O)n3ccccc3nc2n1Cc1ccc(Cl)cc1 | – | · | – | 67 | –
SMILES | Rce1 inh | Pemphigus Ab inh | Tb MetRS inh | core dimer inh | NadD block
O=C(CS(=O)(=O)c1ccccc1)Nc1ccc(Br)cn1 | – | 59 | – | – | –
C#CCOCCOCCOCCNc1nc(N2CCN(C(=O)CCCCCCCCCCNC(=O)Cn3cc(CCCCCN)nn3)CC2)nc(N2CCN(C(=O)CCCCCCCCCCNC(=O)Cn3cc(C[C@@H](C)O)nn3)CC2)n1 | · | · | – | – | –
O=C(N=c1ccn(-c2nc3ccccc3nc2NS(=O)(=O)c2ccc(Cl)cc2)cc1)c1ccccc1Cl | – | · | · | – | ·
Cc1ccc(NC(=O)COC(=O)Cn2nc(-c3ccc(F)cc3)oc2=O)cc1C | · | – | – | · | –
Cc1ccc2nc(SCC(=O)Nc3oc(C)c4c(C)n[nH]c(=O)c34)[nH]c2c1 | · | – | – | · | –
Nc1ccc2c(c1)[nH]c(=O)c1cc(N)ccc12 | · | 75 | – | · | –
CS(=O)(=O)N1CCc2cc(S(=O)(=O)NCCNS(=O)(=O)c3ccc4c(c3)CCN4S(C)(=O)=O)ccc21 | – | 77 | – | – | –
Cc1ccc(S(=O)(=O)N2C[C@H]3n4c(=O)ccc(=O)n4C[C@H](OC(=O)Nc4c(C)noc4C)[C@@]3(O)C2)cc1 | · | 92 | – | · | –
Cn1c(=O)c(=O)n(C)c2cc(S(=O)(=O)N3CCc4ccccc43)ccc21 | – | – | – | – | –
C/C(=N\Nc1nc2ccccc2nc1C)c1ccccc1O | – | 78 | – | – | –
O=c1oc(-c2ccccc2)nc2c1cnn2-c1ccccc1 | – | – | – | – | –
CCOc1cccc(/C=C2/NC(=O)N(CC(=O)Nc3cccc(C)c3)C2=O)c1O | – | – | – | – | –
Cc1ncc(CO)c2c1Oc1nc(-c3ccccc3F)nc(SCC(=O)N(C)c3ccccc3)c1C2 | – | – | – | 53 | –
COc1ccc(NC(=O)CSc2nc(N3CCCCC3)nc(N3CCCCC3)n2)cc1 | – | 88 | – | – | –
O=C(COC(=O)c1ccccc1Oc1ccccc1)NCc1ccco1 | – | – | – | 74 | –
COc1ccc(N2CCN(S(=O)(=O)CCNC(=O)c3cc(=O)c4ccccc4o3)CC2)cc1 | – | -12 | – | – | –

From PubChem BioAssay
